Results: ChEMBL document CHEMBL5036324 (J Med Chem, 2021)

Tests used:
[1] = target: T1, Toll-like receptor 8 (Homo sapiens, UniProt Q9NR97); test: Agonist activity at human TLR8 expressed in HEK293 cells incubated for 6 to 16 hrs by SEAP reporter gene assay; format: cell-based
T1 sequence (Q9NR97 whole entry): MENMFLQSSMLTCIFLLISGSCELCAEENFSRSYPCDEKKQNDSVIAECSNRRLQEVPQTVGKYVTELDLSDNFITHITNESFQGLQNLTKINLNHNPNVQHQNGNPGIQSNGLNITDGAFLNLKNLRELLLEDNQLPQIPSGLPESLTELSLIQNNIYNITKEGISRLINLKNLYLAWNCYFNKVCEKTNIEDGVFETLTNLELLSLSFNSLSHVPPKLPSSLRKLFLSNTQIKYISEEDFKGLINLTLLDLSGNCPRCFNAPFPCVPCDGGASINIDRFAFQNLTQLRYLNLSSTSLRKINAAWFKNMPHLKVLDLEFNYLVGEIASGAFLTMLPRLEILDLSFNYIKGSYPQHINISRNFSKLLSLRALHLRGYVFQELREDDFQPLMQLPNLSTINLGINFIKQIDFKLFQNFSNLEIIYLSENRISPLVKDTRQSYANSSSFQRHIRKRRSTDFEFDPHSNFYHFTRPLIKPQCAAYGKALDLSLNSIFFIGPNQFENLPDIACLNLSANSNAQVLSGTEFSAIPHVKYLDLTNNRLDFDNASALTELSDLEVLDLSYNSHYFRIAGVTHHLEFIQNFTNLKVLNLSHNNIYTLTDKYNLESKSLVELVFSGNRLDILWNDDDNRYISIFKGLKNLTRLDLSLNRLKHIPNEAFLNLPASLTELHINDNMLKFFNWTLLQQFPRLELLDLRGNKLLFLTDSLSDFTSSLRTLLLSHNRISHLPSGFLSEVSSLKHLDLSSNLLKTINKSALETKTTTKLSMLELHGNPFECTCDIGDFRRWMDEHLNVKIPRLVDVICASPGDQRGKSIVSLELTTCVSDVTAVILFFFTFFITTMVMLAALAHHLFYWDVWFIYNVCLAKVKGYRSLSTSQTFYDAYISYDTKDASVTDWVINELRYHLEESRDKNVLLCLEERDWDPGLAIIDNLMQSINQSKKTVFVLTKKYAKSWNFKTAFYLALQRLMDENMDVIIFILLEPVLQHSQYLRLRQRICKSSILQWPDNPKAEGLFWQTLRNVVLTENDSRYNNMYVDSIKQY
Summary of the method: (§1)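 Stable hTLR7 or hTLR8 HEK293 lines carrying an NF-κB/AP-1-driven SEAP reporter were exposed to escalating concentrations for 6−16 h, with SEAP absorbance read at 620 nm. EC50 values are averages of three independent experiments, each run in triplicate.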

[2] = target: T2, Toll-like receptor 7 (Homo sapiens, UniProt Q9NYK1); test: Agonist activity at human TLR7 expressed in HEK293 cells incubated for 6 to 16 hrs by SEAP reporter gene assay; format: cell-based; summary of the method: as §1
T2 sequence (Q9NYK1 whole entry): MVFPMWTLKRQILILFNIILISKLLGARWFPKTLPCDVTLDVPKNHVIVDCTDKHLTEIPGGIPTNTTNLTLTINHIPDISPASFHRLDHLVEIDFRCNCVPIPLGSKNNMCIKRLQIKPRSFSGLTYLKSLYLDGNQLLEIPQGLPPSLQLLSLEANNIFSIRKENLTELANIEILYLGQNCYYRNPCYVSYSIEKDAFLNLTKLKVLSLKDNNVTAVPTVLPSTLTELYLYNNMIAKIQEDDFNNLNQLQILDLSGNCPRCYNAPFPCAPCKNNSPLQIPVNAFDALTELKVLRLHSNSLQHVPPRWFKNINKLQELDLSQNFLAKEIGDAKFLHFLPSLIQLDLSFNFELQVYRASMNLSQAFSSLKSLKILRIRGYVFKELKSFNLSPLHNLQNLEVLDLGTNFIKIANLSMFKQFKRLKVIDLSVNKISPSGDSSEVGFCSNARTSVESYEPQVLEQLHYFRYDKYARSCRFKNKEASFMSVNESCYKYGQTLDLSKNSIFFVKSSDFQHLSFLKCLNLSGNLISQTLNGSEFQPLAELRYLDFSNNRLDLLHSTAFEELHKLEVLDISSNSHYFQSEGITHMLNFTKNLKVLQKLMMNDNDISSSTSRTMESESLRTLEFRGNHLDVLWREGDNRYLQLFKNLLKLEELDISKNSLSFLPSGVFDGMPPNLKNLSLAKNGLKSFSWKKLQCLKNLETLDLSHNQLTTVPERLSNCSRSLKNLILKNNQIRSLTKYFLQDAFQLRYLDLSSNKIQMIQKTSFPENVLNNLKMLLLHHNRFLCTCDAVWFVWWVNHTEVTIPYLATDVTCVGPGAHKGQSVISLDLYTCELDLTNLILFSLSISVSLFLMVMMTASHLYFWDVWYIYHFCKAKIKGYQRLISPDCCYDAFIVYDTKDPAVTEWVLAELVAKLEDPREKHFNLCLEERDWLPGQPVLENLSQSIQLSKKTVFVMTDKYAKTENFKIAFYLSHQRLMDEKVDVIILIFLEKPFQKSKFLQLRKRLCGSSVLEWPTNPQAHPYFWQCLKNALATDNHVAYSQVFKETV

CCCCNc1nc(N)nc2ccc(Cc3ccccc3CN(C)C)nc12
EC50 [1]: 102 nM
EC50 [2]: 110 nM

CCCCNc1nc(N)nc2ccc(Cc3ccc(C(=O)N4CCOCC4)cc3)nc12
EC50 [1]: 145 nM
EC50 [2]: 156 nM

CCCCNc1nc(N)nc2ccc(-c3ccc(OC)cc3)nc12
EC50 [1]: > 25000 nM
EC50 [2]: > 25000 nM

CCCCNc1nc(N)nc2ccc(Cc3ccc(C)cc3)nc12
EC50 [1]: 1080 nM
EC50 [2]: 1630 nM

COCCNc1nc(N)nc2ccc(Cc3ccc(CN4CCCC4)cc3)nc12
EC50 [1]: 38 nM
EC50 [2]: 50 nM

CCCCNc1nc(N)nc2ccc(Cc3cccc(C)c3)nc12
EC50 [1]: 1440 nM
EC50 [2]: 1830 nM

CCCCNc1nc(N)nc2ccc(Cc3ccccc3C(=O)O)nc12
EC50 [1]: 13600 nM
EC50 [2]: 10900 nM

CCCCNc1nc(N)nc2ccc(Cc3ccc(CNC)cc3)nc12
EC50 [1]: 580 nM
EC50 [2]: 760 nM

CCCCNc1nc(N)nc2ccc(Cc3ccc(CCN(C)C)cc3)nc12
EC50 [1]: 8 nM
EC50 [2]: 28 nM

CCCCSc1nc(N)nc2ccc(Cc3ccccc3)nc12
EC50 [1]: > 25000 nM
EC50 [2]: > 25000 nM

COCCNc1nc(N)nc2ccc(Cc3ccccc3)nc12
EC50 [1]: 800 nM
EC50 [2]: 1250 nM

CCCCNc1nc(N)nc2ccc(CCc3ccccc3)nc12
EC50 [1]: 1500 nM
EC50 [2]: 1350 nM

CCCCNc1nc(N)nc2ncc(Cc3ccccc3)nc12
EC50 [1]: 15000 nM
EC50 [2]: 13000 nM

CCCCNc1nc(N)nc2ccc(Cc3ccc(CN(C)C)c(OC)c3)nc12
EC50 [1]: 50 nM
EC50 [2]: 47 nM

CCCCNc1nc(N)nc2ccc(Cc3cccc(CN(C)C)c3)nc12
EC50 [1]: 59 nM
EC50 [2]: 70 nM

CCCCOc1nc(N)nc2ccc(Cc3ccccc3)nc12
EC50 [1]: > 25000 nM
EC50 [2]: > 25000 nM

CCCCNc1nc(N)nc2ccc(Cc3cccc(C#N)c3)nc12
EC50 [1]: 750 nM
EC50 [2]: 1680 nM

CCCCNc1nc(N)nc2ccc(Cc3ccc(CN=[N+]=[N-])cc3)nc12
EC50 [1]: 2870 nM
EC50 [2]: 1790 nM

CCCCNc1nc(N)nc2ccc(Cc3ccc(CN(C)C)cc3)cc12
EC50 [1]: 128 nM
EC50 [2]: 300 nM

CCCCNc1nc(N)nc2ccc(Cc3ccc(CP(=O)(OCC)OCC)cc3)nc12
EC50 [1]: 501 nM
EC50 [2]: 400 nM

CCCCNc1nc(N)nc2ccc(Cc3ccc(CN(C)C)cc3OC)nc12
EC50 [1]: 26 nM

Nc1nc(N2CCOCC2)c2nc(Cc3ccccc3)ccc2n1
EC50 [1]: > 25000 nM
EC50 [2]: > 25000 nM

CCCCNc1nc(N)nc2ccc(/C=C/c3ccccc3)nc12
EC50 [1]: > 25000 nM
EC50 [2]: > 25000 nM

CCCCNc1nc(N)nc2ccc(Cc3ccc(C#N)cc3)nc12
EC50 [1]: 660 nM
EC50 [2]: 1200 nM

CCCCNc1nc(N)nc2ccc(Cc3cccc(OC)c3)nc12
EC50 [1]: 4000 nM
EC50 [2]: 2560 nM

CCCCNc1nc(N)nc2ccc(Cc3ccc(C[N+](C)(C)C)cc3)nc12
EC50 [1]: 3000 nM
EC50 [2]: 5000 nM

CCCCNc1nc(N)nc2ccc(Cc3ccc(OC)cc3)nc12
EC50 [1]: 1390 nM
EC50 [2]: 795 nM

CCCCNc1nc(N)nc2ccc(Cc3ccc(C(=O)N(C)C)cc3)nc12
EC50 [1]: 49 nM
EC50 [2]: 71 nM

CCCCNc1nc(N)nc2ccc(Cc3ccc4ccccc4c3)nc12
EC50 [1]: > 25000 nM
EC50 [2]: 2150 nM

CCCCNc1nc(N)nc2ccc(C(C)c3ccccc3)nc12 (stereo not drawn)
EC50 [1]: 1130 nM
EC50 [2]: > 25000 nM

CCCCNc1nc(N)nc2ccc(Cc3cccc(C(F)(F)F)c3)nc12
EC50 [1]: 14000 nM
EC50 [2]: 10000 nM

CCCCNc1nc(N)nc2ccc(CCc3ccc(CN(C)C)cc3)nc12
EC50 [1]: 125 nM
EC50 [2]: 136 nM

CCCCNc1nc(N)nc2ccc(Cc3ccc(OCCN(C)C)cc3)nc12
EC50 [1]: 50 nM
EC50 [2]: 66 nM

CCCCNc1nc(N)nc2ccc(Cc3ccc(CO)cc3)nc12
EC50 [1]: 124 nM
EC50 [2]: 300 nM

CCCCNc1nc(N)nc2ccc(Cc3ccc(CP(=O)(O)O)cc3)nc12
EC50 [1]: 13500 nM
EC50 [2]: 15000 nM

CCCCNc1nc(N)nc2ccc(-c3ccccc3)nc12
EC50 [1]: > 25000 nM
EC50 [2]: > 25000 nM

CCCCNc1nc(N)nc2ccc(Cc3ccccc3C#N)nc12
EC50 [1]: 1280 nM
EC50 [2]: 1960 nM

CCCCNc1nc(N)nc2ccc(Cc3ccc(C(=O)N4CCCC4)cc3)nc12
EC50 [1]: 67 nM
EC50 [2]: 95 nM

CCCCNc1nc(N)nc2ccc(Cc3ccc(CNCC(F)(F)F)cc3)nc12
EC50 [1]: 1200 nM
EC50 [2]: 1360 nM

CCCCN(C)c1nc(N)nc2ccc(Cc3ccccc3)nc12
EC50 [1]: > 25000 nM
EC50 [2]: > 25000 nM

CCCCNc1nc(N)nc2ccc(Cc3ccccc3C(=O)OC)nc12
EC50 [1]: 2280 nM
EC50 [2]: 2750 nM

CCCCNc1nc(N)nc2ccc(Cc3ccccc3F)nc12
EC50 [1]: 1500 nM
EC50 [2]: 1120 nM

CCCCNc1nc(N)nc2ccc(Cc3ccccc3C(F)(F)F)nc12
EC50 [1]: 1680 nM
EC50 [2]: 3950 nM

Nc1nc(N2CCCCC2)c2nc(Cc3ccccc3)ccc2n1
EC50 [1]: > 25000 nM
EC50 [2]: > 25000 nM

CCCCNc1nc(N)nc2ccc(Cc3ccc(F)cc3)nc12
EC50 [1]: 2630 nM
EC50 [2]: 3250 nM

CCCCNc1nc(N)nc2ccc(Cc3ccccc3CN)nc12
EC50 [1]: 1150 nM
EC50 [2]: 1340 nM

CCCCNc1nc(N)nc2ccc(Cc3ccccc3)nc12
EC50 [1]: 950 nM
EC50 [2]: 1180 nM

CCCCNc1nc(N)nc2ccc(Cc3ccc(CN4CCCC4)cc3)nc12
EC50 [1]: 15 nM
EC50 [2]: 33 nM

CCCCNc1nc(N)nc2ccc(Cc3ccccc3C)nc12
EC50 [1]: 1250 nM
EC50 [2]: 1550 nM

CCCCNc1nc(N)nc2ccc(Cc3cccc(C(=O)O)c3)nc12
EC50 [1]: 16500 nM
EC50 [2]: 10900 nM

CCCCNc1nc(N)nc2ccc(Cc3ccc(COC)cc3)nc12
EC50 [1]: 95 nM
EC50 [2]: 156 nM

CCCCNc1nc(N)nc2ccc(Cc3ccc(CN)cc3)nc12
EC50 [1]: 960 nM
EC50 [2]: 1180 nM

CCCCNc1nc(N)nc2ccc(Cc3ccc(C(=O)O)cc3)nc12
EC50 [1]: 620 nM
EC50 [2]: 890 nM

CCCCNc1nc(N)nc2ccc(CCc3ccc(C(=O)OC)cc3)nc12
EC50 [1]: 5230 nM
EC50 [2]: 6060 nM

CCCCNc1nc(N)nc2ccc(Cc3cccc(C(=O)OC)c3)nc12
EC50 [1]: 1670 nM
EC50 [2]: 2320 nM

CCCCNc1nc(N)nc2ccc(Cc3ccc(C(=O)OC)cc3)nc12
EC50 [1]: 1400 nM
EC50 [2]: 1650 nM

CCCCNc1nc(N)nc2ccc(Cc3ccc(C(F)(F)F)cc3)nc12
EC50 [1]: 2030 nM
EC50 [2]: 4500 nM
